Measurements from article PMC9305210 (British Journal of Clinical Pharmacology, 2022).
Like-named read-outs stand apart in the source and are kept apart here. Marks after values point to notes of the source that are not given here.

Tests used:
[1] = format: in vivo, human; conditions: for half-life / AUC: human; for half-life / AUC / CL/F, mean (CV%): plasma; for half-life: oral; for AUC: po, AUCτ, mean (CV%), AUCτ = AUC24
CH24H = conditions: CH24H‐knockout mice vs wild‐type controls; cited from earlier work
[2] = system: plasma 24S‐hydroxycholesterol (24HC); test: Pharmacodynamics: time‐matched percentage change from baseline in plasma 24HC; format: in vivo, human
In short: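 Healthy adults (18-55 y, BMI 18-30 kg/m2), 6 active:2 placebo, double-blind; oral solution QD or BID after ≥8 h fast. 24HC by LC-MS/MS, validated 2.00-100 ng/mL. Time-matched % change from baseline; AUEC24/E24 for QD, AUEC12/E12 for BID.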

24HC levels in the brain = conditions: single oral administration in mice; cited from earlier work
Urine pharmacokinetics = format: in vivo, human; conditions: for Ae t, mean (CV%) / f e, mean (CV%): urine
[3] = healthy subjects, cited from earlier work
[4] = soticlestat 100 mg QD oral solution, day 1
[5] = soticlestat 100 mg QD oral solution, day 14
[6] = soticlestat 300 mg QD oral solution, day 1
[7] = soticlestat 300 mg QD oral solution, day 14
[8] = soticlestat 400 mg QD oral solution, day 1
[9] = soticlestat 400 mg QD oral solution, day 14
[10] = soticlestat 600 mg QD oral solution, day 1
[11] = day 14, 400 mg dose (range 100‐400 mg QD)

O=C(c1cccnc1-c1ccncc1)N1CCC(O)(Cc2ccccc2)CC1 [Soticlestat, soticlestat]
increase in AUCτ at steady state (accumulation ratio based on AUC) ([1]; 300 mg QD for 14 days): ~1.42 fold
increase in C max at steady state (day 14 vs day 1) ([1]; 300 mg QD for 14 days): approximately 1.74 fold
accumulation ratio based on AUC ([1]; 400 mg QD): 1.20
dose proportionality of steady‐state exposure ([1]; 100‐400 mg QD, 14 days): slightly greater than dose‐proportional
increase in single‐dose mean AUC∞ over 6‐fold dose range ([1]; day 1, 100‐600 mg): 9.35 fold
increase in single‐dose mean C max over 6‐fold dose range ([1]; day 1, 100‐600 mg): 6.55 fold
time‐dependent effect of PK on repeat dosing ([1]; day 1 vs day 14): not apparent
increase in mean AUCτ over 4‐fold dose range ([1]; day 14, 100‐400 mg QD): 6.12 fold
increase in mean C max over 4‐fold dose range ([1]; day 14, 100‐400 mg QD): 6.08 fold
half-life ([1]; elimination half‐life, overall, as summarised in abstract): ~4 h
half-life ([1]; mean half‐life, at 300 mg QD and 400 mg QD): ~4 h
half-life ([1]; mean terminal elimination half‐life (t ½z), range across groups, day 1 and day 14, all doses): 3.49 to 4.83 h
AUC ([1]; 100 mg, soticlestat 100 mg QD oral solution, day 1): 446 ng·h/mL
AUC ([1]; 100 mg, soticlestat 100 mg QD oral solution, day 14): 458 ng·h/mL
AUC ([1]; 300 mg, soticlestat 300 mg QD oral solution, day 1): 2030 ng·h/mL
AUC ([1]; 300 mg, soticlestat 300 mg QD oral solution, day 14): 2690 ng·h/mL
AUC ([1]; 400 mg, soticlestat 400 mg QD oral solution, day 1): 2500 ng·h/mL
AUC ([1]; 400 mg, soticlestat 400 mg QD oral solution, day 14): 2800 ng·h/mL
AUC ([1]; 600 mg, soticlestat 600 mg QD oral solution, day 1): 4180 ng·h/mL
exposure accumulation on day 14 compared with day 1 ([1]; once‐daily dosing of 100 or 400 mg for 14 days): did not appear to result in exposure accumulation
CL/F, mean (CV%) [1, 4]: 248 (40.4) ^c L/h
CL/F, mean (CV%) [1, 5]: 234 (29.6) L/h
CL/F, mean (CV%) ([1]; soticlestat 300 mg BID oral solution, day 1 after first dose): 232 (47.3) ^e L/h
CL/F, mean (CV%) [1, 6]: 185 (47.6) L/h
CL/F, mean (CV%) [1, 7]: 130 (43.9) L/h
CL/F, mean (CV%) [1, 8]: 187 (38.8) L/h
CL/F, mean (CV%) [1, 9]: 166 (44.4) L/h
CL/F, mean (CV%) [1, 10]: 194 (57.5) L/h
dose proportionality of systemic exposure ([1]; single doses of 100‐600 mg QD): slightly greater than dose‐proportional
soticlestat distribution in the brain (CH24H): substantially lower level of soticlestat distribution in the brain than wild‐type controls
24HC AUECτ, mean (CV%), percentage change from baseline (day −1) ([2]; AUECτ = AUEC12, 300 mg BID, day 1): −6.90 (−75.9) %
24HC AUECτ, mean (CV%), percentage change from baseline (day −1) ([2]; AUECτ = AUEC24, 100 mg QD, day 1): −8.15 (−45.4) %
24HC AUECτ, mean (CV%), percentage change from baseline (day −1) ([2]; AUECτ = AUEC24, 100 mg QD, day 14): −46.8 (−9.2) %
24HC AUECτ, mean (CV%), percentage change from baseline (day −1) ([2]; AUECτ = AUEC24, 300 mg QD, day 1): −12.7 (−36.5) %
24HC AUECτ, mean (CV%), percentage change from baseline (day −1) ([2]; AUECτ = AUEC24, 300 mg QD, day 14): −61.9 (−17.0) %
24HC AUECτ, mean (CV%), percentage change from baseline (day −1) ([2]; AUECτ = AUEC24, 400 mg QD, day 1): −11.7 (−34.5) %
24HC AUECτ, mean (CV%), percentage change from baseline (day −1) ([2]; AUECτ = AUEC24, 400 mg QD, day 14): −62.7 (−7.3) %
24HC AUECτ, mean (CV%), percentage change from baseline (day −1) ([2]; AUECτ = AUEC24, 600 mg QD, day 1): −14.0 (−27.9) %
24HC E t, mean (CV%), percentage change from baseline (day −1) ([2]; E t = E 12, 300 mg BID, day 1): −10.5 (−63.8) %
24HC E t, mean (CV%), percentage change from baseline (day −1) ([2]; E t = E 24, 100 mg QD, day 1): −20.9 (−49.0) %
24HC E t, mean (CV%), percentage change from baseline (day −1) ([2]; E t = E 24, 100 mg QD, day 14): −49.1 (−11.9) %
24HC E t, mean (CV%), percentage change from baseline (day −1) ([2]; E t = E 24, 300 mg QD, day 1): −22.4 (−19.5) %
24HC E t, mean (CV%), percentage change from baseline (day −1) ([2]; E t = E 24, 300 mg QD, day 14): −63.8 (−19.3) %
24HC E t, mean (CV%), percentage change from baseline (day −1) ([2]; E t = E 24, 400 mg QD, day 1): −28.4 (−28.1) %
24HC E t, mean (CV%), percentage change from baseline (day −1) ([2]; E t = E 24, 400 mg QD, day 14): −65.6 (−6.0) %
24HC E t, mean (CV%), percentage change from baseline (day −1) ([2]; E t = E 24, 600 mg QD, day 1): −30.6 (−41.0) %
maximum decrease from baseline in 24HC AUEC24 [2, 11]: 62.66%
maximum decrease from baseline in 24HC E24 [2, 11]: 65.59%
24HC levels in the brain (24HC levels in the brain): dose‐dependent reduction in 24HC levels in the brain
renal excretion / renal elimination (Urine pharmacokinetics; all doses): negligible
Ae t, mean (CV%) (Urine pharmacokinetics; Ae τ = Ae 12, soticlestat 300 mg BID oral solution, day 1): 0.490 (75.9) mg
Ae t, mean (CV%) (Urine pharmacokinetics; Ae τ = Ae 24, soticlestat 100 mg QD oral solution, day 1): 0.0900 (25.6) mg
Ae t, mean (CV%) (Urine pharmacokinetics; Ae τ = Ae 24, soticlestat 100 mg QD oral solution, day 14): 0.0800 (30.0) mg
Ae t, mean (CV%) (Urine pharmacokinetics; Ae τ = Ae 24, soticlestat 300 mg QD oral solution, day 1): 0.660 (84.3) mg
Ae t, mean (CV%) (Urine pharmacokinetics; Ae τ = Ae 24, soticlestat 300 mg QD oral solution, day 14): 0.56 (83.4) mg
Ae t, mean (CV%) (Urine pharmacokinetics; Ae τ = Ae 24, soticlestat 400 mg QD oral solution, day 1): 0.920 (47.7) mg
Ae t, mean (CV%) (Urine pharmacokinetics; Ae τ = Ae 24, soticlestat 400 mg QD oral solution, day 14): 1.01 (31.9) mg
Ae t, mean (CV%) (Urine pharmacokinetics; Ae τ = Ae 24, soticlestat 600 mg QD oral solution, day 1): 1.440 (74.4) mg
f e, mean (CV%) (Urine pharmacokinetics; [4]): 0.0900 (25.6) %
f e, mean (CV%) (Urine pharmacokinetics; [5]): 0.0800 (30.0) %
f e, mean (CV%) (Urine pharmacokinetics; soticlestat 300 mg BID oral solution, day 1): 0.160 (75.9) %
f e, mean (CV%) (Urine pharmacokinetics; [6]): 0.220 (84.3) %
f e, mean (CV%) (Urine pharmacokinetics; [7]): 0.190 (83.4) %
f e, mean (CV%) (Urine pharmacokinetics; [8]): 0.230 (47.7) %
f e, mean (CV%) (Urine pharmacokinetics; [9]): 0.250 (31.9) %
f e, mean (CV%) (Urine pharmacokinetics; [10]): 0.240 (74.4) %
tolerability of single doses ([3]; doses up to 1350 mg): well tolerated
circulating levels of 24HC ([3]; single rising doses): dose‐dependent reduction
